Assay results taken from ChEMBL document CHEMBL2016497, “Analogs of the RSK inhibitor SL0101: optimization of in vitro biological stability” (Bioorg Med Chem Lett, 2012).
Activity calls are given as the source filed them. The rule behind the calls is not given here.

How the values were obtained:
MCF7 [1] = test: Down regulation of cyclin D1 level in human MCF7 cells at 100 uM at 96 hrs by immunoblotting analysis relative to control; format: functional, cell-based
Summary of the method: (§1)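 MCF7 cells treated at 100 μM; at each time point cells were lysed and lysates immunoblotted for cyclin D1 versus control, each compound analyzed on a single membrane.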

MCF7 [2] = test: Antiproliferative activity against human MCF7 cells at 50 uM after 48 hrs by CellTiter-GloTM assay; format: functional, cell-based
Summary of the method: (§2)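 MCF-10A and MCF7 cells exposed to inhibitor at 50 μM; growth compared with vehicle. n=3 in quadruplicate.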

MCF7 [3] = test: Down regulation of cyclin D1 level in human MCF7 cells at 100 uM at 48 hrs by immunoblotting analysis relative to control; format: functional, cell-based; summary of the method: as §1
MCF7 [4] = test: Antiproliferative activity against human MCF7 cells at 100 uM after 144 hrs by CellTiter-GloTM assay; format: functional, cell-based
Summary of the method: (§3)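 Stability time course: MCF7 cells given inhibitor (100μM) at plating (time 0); percentage of growth measured at set time points versus vehicle. n=3 in quadruplicate.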

MCF7 [5] = test: Antiproliferative activity against human MCF7 cells after 48 hrs by CellTiter-GloTM assay; format: functional, cell-based; details: MCF7, 48 h
MCF7 [6] = test: Antiproliferative activity against human MCF7 cells at 100 uM after 96 hrs by CellTiter-GloTM assay; format: functional, cell-based; summary of the method: as §3
MCF-10A = test: Antiproliferative activity against human MCF10A cells at 50 uM after 48 hrs by CellTiter-GloTM assay; format: cell-based; summary of the method: as §2
MCF7 [7] = test: Antiproliferative activity against human MCF7 cells at 100 uM after 48 hrs by CellTiter-GloTM assay; format: functional, cell-based; summary of the method: as §3
[8] = Solubility of the compound; format: physicochemical
[9] = molecular target: Ribosomal protein S6 kinase alpha-3 (Homo sapiens, UniProt P51812); test: Inhibition of His-tagged RSK2 expressed in Sf9 cells using ERalpha-Ser167 RLASTND as substrate after 120 mins by chemiluminescence assay
Chain of Ribosomal protein S6 kinase alpha-3 (P51812 whole entry): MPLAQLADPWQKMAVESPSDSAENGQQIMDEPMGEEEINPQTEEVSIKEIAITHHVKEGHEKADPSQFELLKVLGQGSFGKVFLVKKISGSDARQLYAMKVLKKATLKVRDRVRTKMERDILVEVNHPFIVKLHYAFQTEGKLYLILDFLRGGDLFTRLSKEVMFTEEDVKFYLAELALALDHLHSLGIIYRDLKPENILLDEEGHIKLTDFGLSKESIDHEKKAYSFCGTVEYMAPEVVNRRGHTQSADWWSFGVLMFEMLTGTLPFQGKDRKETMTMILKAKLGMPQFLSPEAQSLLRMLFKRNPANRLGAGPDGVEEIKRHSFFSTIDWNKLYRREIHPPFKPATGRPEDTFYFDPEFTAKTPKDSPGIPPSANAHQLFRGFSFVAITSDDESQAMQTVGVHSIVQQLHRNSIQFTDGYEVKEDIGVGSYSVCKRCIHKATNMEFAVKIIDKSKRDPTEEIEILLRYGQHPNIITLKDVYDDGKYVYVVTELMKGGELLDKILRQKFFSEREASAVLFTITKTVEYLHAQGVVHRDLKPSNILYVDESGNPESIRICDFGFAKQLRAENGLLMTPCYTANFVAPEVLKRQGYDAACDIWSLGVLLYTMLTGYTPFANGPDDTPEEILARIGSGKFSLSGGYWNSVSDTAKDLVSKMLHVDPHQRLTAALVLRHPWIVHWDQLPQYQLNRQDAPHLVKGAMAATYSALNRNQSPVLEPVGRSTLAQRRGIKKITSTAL

| Structure (SMILES) | Activity (MCF7 [4]) | IC50 (MCF7 [5]) | Activity (MCF7 [6]) | Activity (MCF7 [7]) | solubility [8] | further results |
| --- | --- | --- | --- | --- | --- | --- |
| CC(=O)O[C@@H]1[C@@H](OC(C)=O)[C@@H](O)[C@H](Oc2c(-c3ccc(O)cc3)oc3cc(O)cc(O)c3c2=O)O[C@H]1C | inactive | 45.6 µM | inactive | Active | – | Activity (MCF7 [1]): inactive; Activity (MCF7 [2]): Active; Activity (MCF7 [3]): Active; Activity (MCF-10A): Non-toxic |
| C[C@@H]1O[C@@H](Oc2c(-c3ccc(O)cc3)oc3cc(O)cc(O)c3c2=O)[C@H](O)[C@H](OC(=O)N2CCOCC2)[C@H]1OC(=O)N1CCOCC1 | – | – | – | – | soluble | – |
| C[C@@H]1O[C@@H](Oc2c(-c3ccc(O)cc3)oc3cc(O)cc(O)c3c2=O)[C@H](O)[C@H](OC(=O)N2CCCC2)[C@H]1OC(=O)N1CCCC1 | – | – | – | – | Insoluble | – |
| CC(=O)CO[C@@H]1[C@@H](OCC(C)=O)[C@@H](O)[C@H](Oc2c(-c3ccc(O)cc3)oc3cc(O)cc(O)c3c2=O)O[C@H]1C | inactive | 34.1 µM | inactive | inactive | – | IC50 [9]: 0.252 µM |
| C[C@@H]1O[C@@H](Oc2c(-c3ccc(O)cc3)oc3cc(O)cc(O)c3c2=O)[C@H](O)[C@H](OC(=O)N(C)C)[C@H]1OC(=O)N(C)C | – | – | – | – | Insoluble | – |
